Reference: ChEMBL document CHEMBL5325511, “Discovery of N-(4-(Aminomethyl)phenyl)-5-methylpyrimidin-2-amine Derivatives as Potent and Selective JAK2 Inhibitors” (ACS Med Chem Lett, 2023)
Calls of active or inactive are those of the source. The calls are words filed in the database; no cut-off is given here.

Legend:
[1] = Half life in Sprague-Dawley rat at 5 mg/kg, po measured upto 24 hrs by LC-MS/MS analysis; type: ADME, organism-based; settings: in vivo, po, 5 mg/kg, 24 h
Procedure, shortened: (§1)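 Sprague–Dawley rats, n = 5, dosed at 5 mg/kg as a solution in 2% ethanol and 1% Tween 80, pH 5.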

[2] = biological target: Tyrosine-protein kinase Lck (Homo sapiens) (UniProt P06239); assay: Inhibition of LCK (unknown origin)
Procedure, shortened: (§2)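 Kinase panel profiling (KinaseProfile, run by an outside contractor). The inhibitor was tested at 1 μM in duplicate against DMSO control. The value is % control, the percentage of kinase activity remaining.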

[3] = Cmax in Sprague-Dawley rat at 5 mg/kg, po measured upto 24 hrs by LC-MS/MS analysis; type: ADME, organism-based; design: dose 5 mg/kg, time < 24 hrs, route po; settings: in vivo, 24 h; procedure, shortened: as §1
[4] = test system: BaF3; assay: Inhibition of JAK2/STAT signaling pathway in mouse BaF3 cells harbouring JAK2 V617F mutant assessed as reduction in AKT phosphorylation at 10 to 1000 nM by Western blot analysis; type: cell-based; settings: dose 10-1000 nM
Procedure, shortened: (§3)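 Ba/F3 JAK2V617F cells treated with compound at increasing concentrations. Phosphorylation levels of JAK2, STAT3, STAT5 and AKT assessed by Western blot.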

[5] = biological target: T1, Tyrosine-protein kinase JAK3 (Homo sapiens, UniProt P52333); assay: Inhibition of JAK3 (unknown origin) in presence of Mg/ATP mixture by [gamma p33]-ATP based radiometric assay
T1 sequence (P52333 whole entry): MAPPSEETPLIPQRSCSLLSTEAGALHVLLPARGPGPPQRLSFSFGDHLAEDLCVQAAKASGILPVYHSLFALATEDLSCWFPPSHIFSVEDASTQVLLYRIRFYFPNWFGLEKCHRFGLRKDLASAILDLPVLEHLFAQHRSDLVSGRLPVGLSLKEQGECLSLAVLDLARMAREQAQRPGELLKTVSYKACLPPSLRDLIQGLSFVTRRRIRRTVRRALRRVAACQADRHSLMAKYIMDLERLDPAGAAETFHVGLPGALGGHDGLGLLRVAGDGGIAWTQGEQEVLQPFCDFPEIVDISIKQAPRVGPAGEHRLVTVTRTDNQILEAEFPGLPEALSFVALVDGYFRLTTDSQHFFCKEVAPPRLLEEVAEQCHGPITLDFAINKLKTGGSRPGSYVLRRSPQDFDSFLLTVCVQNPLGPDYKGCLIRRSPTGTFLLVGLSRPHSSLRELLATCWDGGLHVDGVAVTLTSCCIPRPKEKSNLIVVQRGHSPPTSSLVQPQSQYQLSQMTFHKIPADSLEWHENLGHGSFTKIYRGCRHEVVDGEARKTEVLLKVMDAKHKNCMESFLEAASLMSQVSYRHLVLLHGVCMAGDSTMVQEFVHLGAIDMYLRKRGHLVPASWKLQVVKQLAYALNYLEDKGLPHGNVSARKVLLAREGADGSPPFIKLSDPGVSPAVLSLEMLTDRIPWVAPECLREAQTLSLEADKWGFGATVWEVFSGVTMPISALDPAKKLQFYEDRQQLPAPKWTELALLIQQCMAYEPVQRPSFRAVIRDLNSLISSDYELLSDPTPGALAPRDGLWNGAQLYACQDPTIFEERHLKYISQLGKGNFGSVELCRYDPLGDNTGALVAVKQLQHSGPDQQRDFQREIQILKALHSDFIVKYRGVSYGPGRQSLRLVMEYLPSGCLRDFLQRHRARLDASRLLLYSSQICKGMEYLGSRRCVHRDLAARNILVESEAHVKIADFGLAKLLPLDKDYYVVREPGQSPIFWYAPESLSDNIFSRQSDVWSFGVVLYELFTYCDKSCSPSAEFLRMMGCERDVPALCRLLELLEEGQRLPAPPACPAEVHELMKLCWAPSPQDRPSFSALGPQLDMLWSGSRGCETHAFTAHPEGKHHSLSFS

[6] = biological target: Tyrosine-protein kinase JAK2 (Homo sapiens, UniProt O60674); assay: Inhibition of JAK2 (unknown origin) in presence of Mg/ATP mixture by [gamma p33]-ATP based radiometric assay
Procedure, shortened: (§4)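 IC50 values determined by Eurofins Discovery.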

[7] = biological target: Tyrosine-protein kinase JAK1 (Homo sapiens, UniProt P23458); assay: Inhibition of JAK1 (unknown origin) in presence of Mg/ATP mixture by [gamma p33]-ATP based radiometric assay; procedure, shortened: as §4
[8] = biological target: T2, Receptor-type tyrosine-protein kinase FLT3 (Homo sapiens, UniProt P36888); assay: Inhibition of FLT3 in human MOLM-13 cells; type: cell-based
T2 sequence (P36888 whole entry): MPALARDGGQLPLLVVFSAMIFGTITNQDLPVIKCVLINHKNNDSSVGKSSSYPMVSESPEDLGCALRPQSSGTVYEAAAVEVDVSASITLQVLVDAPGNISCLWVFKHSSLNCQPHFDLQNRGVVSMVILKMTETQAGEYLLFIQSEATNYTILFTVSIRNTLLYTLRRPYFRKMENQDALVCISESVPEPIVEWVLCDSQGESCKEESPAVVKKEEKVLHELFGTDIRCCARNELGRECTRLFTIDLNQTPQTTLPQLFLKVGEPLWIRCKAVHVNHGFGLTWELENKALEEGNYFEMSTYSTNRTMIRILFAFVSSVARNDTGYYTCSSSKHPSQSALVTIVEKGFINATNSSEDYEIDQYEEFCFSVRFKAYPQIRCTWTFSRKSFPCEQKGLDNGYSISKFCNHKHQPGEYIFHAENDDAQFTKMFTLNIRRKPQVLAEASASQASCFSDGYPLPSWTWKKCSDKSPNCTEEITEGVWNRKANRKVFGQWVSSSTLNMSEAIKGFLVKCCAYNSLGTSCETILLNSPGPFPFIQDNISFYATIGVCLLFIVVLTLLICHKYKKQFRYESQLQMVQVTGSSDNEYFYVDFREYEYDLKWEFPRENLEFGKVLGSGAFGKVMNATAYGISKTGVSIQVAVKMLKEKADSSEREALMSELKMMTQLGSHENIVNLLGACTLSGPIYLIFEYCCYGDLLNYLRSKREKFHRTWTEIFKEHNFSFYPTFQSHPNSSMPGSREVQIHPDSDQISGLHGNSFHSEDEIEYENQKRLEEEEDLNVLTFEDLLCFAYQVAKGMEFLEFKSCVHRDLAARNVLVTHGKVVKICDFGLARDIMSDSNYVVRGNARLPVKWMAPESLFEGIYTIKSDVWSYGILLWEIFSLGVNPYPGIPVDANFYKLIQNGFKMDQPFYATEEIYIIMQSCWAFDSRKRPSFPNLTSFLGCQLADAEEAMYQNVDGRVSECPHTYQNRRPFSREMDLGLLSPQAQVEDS
Procedure, shortened: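 Cell proliferation assay. IC50 is the concentration that inhibits proliferation by 50%, taken from dose–response curves. Mean ± SEM of at least three independent experiments.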

[9] = biological target: Tyrosine-protein kinase Lyn (Homo sapiens) (UniProt P07948); assay: Inhibition of LYN (unknown origin); procedure, shortened: as §2
[10] = test system: BaF3; assay: Inhibition of JAK2/STAT signaling pathway in mouse BaF3 cells harbouring JAK2 V617F mutant assessed as reduction in STAT3 phosphorylation by Western blot analysis; type: cell-based; settings: dose 10-1000 nM; procedure, shortened: as §3

Sequence of Tyrosine-protein kinase Lyn (Homo sapiens) (P07948 2-512 limits assumed): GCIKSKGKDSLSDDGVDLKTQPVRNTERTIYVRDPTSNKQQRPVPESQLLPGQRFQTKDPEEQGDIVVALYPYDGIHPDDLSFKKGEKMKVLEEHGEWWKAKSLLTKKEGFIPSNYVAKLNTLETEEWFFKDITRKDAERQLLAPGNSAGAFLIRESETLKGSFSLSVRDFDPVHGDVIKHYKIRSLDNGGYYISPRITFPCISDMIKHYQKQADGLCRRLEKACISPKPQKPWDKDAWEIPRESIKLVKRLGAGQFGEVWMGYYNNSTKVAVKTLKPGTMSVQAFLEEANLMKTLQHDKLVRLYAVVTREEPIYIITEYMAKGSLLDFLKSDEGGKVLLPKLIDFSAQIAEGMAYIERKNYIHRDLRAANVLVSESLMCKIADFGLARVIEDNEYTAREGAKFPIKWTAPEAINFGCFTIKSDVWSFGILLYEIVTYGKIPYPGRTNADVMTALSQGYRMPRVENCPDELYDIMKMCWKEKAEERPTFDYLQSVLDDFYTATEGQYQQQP
Sequence of Tyrosine-protein kinase Lck (Homo sapiens) (P06239 2-509 limits assumed): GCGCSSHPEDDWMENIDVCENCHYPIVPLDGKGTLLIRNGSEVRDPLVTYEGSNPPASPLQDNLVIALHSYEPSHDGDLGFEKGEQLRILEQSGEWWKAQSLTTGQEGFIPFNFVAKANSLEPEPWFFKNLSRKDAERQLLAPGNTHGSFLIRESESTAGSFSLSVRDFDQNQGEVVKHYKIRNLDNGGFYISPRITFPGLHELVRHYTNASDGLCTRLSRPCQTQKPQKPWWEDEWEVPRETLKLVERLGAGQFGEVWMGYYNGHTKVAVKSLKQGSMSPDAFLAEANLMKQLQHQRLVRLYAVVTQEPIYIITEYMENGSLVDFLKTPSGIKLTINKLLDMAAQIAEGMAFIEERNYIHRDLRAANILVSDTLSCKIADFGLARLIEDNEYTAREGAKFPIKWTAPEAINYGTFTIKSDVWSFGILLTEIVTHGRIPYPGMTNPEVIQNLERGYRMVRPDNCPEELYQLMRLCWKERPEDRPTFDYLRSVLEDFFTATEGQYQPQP
Sequence of Tyrosine-protein kinase JAK1 (P23458 whole entry): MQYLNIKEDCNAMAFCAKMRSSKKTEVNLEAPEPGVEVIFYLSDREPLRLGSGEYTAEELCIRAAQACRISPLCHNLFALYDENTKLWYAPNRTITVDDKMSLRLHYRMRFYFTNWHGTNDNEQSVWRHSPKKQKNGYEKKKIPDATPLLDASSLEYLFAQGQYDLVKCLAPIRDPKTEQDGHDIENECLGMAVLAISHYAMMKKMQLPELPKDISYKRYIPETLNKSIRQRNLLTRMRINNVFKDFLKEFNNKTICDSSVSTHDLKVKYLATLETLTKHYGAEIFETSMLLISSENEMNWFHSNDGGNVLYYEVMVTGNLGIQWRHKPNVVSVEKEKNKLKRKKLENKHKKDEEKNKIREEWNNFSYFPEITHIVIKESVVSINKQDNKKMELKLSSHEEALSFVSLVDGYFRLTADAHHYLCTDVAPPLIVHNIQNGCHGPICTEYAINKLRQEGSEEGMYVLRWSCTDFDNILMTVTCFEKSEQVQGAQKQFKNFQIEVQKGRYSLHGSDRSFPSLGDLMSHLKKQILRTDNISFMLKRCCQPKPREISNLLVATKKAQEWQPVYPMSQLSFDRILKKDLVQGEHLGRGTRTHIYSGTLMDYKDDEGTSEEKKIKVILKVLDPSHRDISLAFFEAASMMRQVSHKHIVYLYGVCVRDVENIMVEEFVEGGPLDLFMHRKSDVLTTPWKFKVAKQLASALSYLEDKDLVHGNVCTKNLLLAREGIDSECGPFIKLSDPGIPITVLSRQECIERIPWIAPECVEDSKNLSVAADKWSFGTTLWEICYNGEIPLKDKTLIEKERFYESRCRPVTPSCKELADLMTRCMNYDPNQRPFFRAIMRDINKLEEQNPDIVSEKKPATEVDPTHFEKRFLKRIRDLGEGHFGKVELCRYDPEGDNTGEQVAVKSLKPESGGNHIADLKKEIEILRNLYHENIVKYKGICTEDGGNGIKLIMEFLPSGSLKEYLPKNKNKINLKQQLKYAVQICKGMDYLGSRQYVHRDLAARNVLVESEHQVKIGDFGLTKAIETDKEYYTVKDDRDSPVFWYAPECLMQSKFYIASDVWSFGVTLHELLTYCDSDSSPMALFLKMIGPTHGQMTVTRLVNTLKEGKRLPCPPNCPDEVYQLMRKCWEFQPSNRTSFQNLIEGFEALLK
Sequence of Tyrosine-protein kinase JAK2 (O60674 whole entry): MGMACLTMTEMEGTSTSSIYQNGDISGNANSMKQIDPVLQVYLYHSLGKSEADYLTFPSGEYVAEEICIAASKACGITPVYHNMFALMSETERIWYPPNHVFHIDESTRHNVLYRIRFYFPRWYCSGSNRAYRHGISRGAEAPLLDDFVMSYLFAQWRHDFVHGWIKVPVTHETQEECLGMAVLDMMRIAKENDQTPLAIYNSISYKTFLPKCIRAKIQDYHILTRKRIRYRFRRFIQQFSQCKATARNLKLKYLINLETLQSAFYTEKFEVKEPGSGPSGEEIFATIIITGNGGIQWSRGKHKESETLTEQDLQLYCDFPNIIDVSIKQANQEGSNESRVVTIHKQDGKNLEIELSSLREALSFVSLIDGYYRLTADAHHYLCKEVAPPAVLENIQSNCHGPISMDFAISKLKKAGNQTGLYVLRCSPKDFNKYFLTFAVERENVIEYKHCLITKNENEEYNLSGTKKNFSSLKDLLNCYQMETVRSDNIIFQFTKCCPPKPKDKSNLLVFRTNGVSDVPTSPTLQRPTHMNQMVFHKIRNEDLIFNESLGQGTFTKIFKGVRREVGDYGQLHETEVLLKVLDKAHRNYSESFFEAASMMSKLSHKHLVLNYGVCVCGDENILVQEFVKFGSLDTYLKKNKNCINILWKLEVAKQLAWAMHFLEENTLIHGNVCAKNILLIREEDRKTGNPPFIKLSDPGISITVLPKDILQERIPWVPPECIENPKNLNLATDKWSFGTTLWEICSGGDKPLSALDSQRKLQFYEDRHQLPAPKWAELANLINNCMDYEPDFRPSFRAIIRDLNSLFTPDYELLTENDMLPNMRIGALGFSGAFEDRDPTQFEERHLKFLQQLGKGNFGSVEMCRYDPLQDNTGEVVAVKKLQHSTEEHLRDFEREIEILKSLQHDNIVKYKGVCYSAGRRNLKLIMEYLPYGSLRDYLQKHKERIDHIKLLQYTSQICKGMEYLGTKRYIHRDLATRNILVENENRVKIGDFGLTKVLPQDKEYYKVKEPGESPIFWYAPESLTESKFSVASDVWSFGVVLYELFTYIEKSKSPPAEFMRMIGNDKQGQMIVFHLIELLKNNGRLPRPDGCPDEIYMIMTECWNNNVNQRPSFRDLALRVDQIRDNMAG

## C=CS(=O)(=O)NCc1ccc(Nc2ncc(C)c(-c3cnn(C(C)C)c3)n2)cc1
[1]
  t1/2: 5.2 h
[2]
  inhibition: Active
[3]
  Cmax: 121.4 ng/mL
[4]
  inhibition: Active
[5]
  IC50: 273 nM
[6]
  IC50: 5 nM
[7]
  IC50: 193 nM
[8]
  IC50: 583 nM
[9]
  inhibition: Active
[10]
  inhibition: Dose-Dependent Effect
